# Screening results from PubChem.
# Only some compounds are listed: those with a hit (about 2.2% of all), similar ones and a draw of the others.
# MT stabilize HCS: microtubule stabilizers in HeLa cells | HeLa tubulin immunostaining HCS, 24 h; share of cells brighter than vehicle mean+2SD | % tubulin-high responders, % at 10 µM | 200,000 tested, 0.83% active;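 active means plate Z-score above 3 for both tubulin-high and condensed-nucleus cell shares, with cell loss under 80%, at 10 µM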;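 further: anti alpha tubulin signal scored within the nucleus-defined area of each cell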
# bCat nuc transl: modulators of beta-catenin nuclear translocation. HeLa beta-catenin nuclear translocation, immunofluorescence imaging. nuclear translocation activity, % at 5 µM. 190,000 tested, 0.3% active. AID 1665;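 active means nuclear translocation activity above 50% at 5 µM, with a well cell count of 50 or more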;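 further: per-cell ratio of nuclear to cytoplasmic median beta-catenin stain intensity; plate controls were DMSO negative control for no effect and GSK-3 inhibitor IX positive control for full effect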
#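 Signal – beta-catenin immunofluorescence imaging with DAPI · Test system – human HeLa cell line · Dosing – 5 µM primary single dose, 0.1% DMSO, 0.02–20 µM confirmation series · Measure – % activation, nuclear-to-cytoplasmic median beta-catenin signal ratio per cell · Incubation – 24 h compound exposure at 37°C, 5% CO2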
# Ba/F3 V617F tox: lowers viability of Ba/F3 cells expressing EpoR and JAK2V617F; inhibition, % at 5.6 µM; AID 1446; 220,000 tested, 1.1% active; ATP luminescence;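 active means inhibition above the campaign mean plus 3 SD over all tested compounds, cut at about 24% in these data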;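 further: cytokine-independent growth of Ba/F3 cells driven by EpoR plus mutant JAK2; 0% = DMSO-treated cells and 100% = JAK inhibitor I control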
# APP 5UTR inh: APP translation inhibition; inhibition, % at 2 µM; SH-SY5Y APP 5'UTR-luciferase reporter, luminescence; 190,000 tested, 0.82% active; AID 1285;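 active means inhibition above a set limit, derived from the sample mean plus 3 SD, cut at about 45% in these data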
# BaF3 tox: counter-screen for JAK2V617F inhibitors: parental Ba/F3 viability inhibitors; inhibition, % at 5.6 µM; CellTiter-Glo ATP luminescence; 220,000 tested, 1.1% active; AID 1486;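 active means inhibition above a per-campaign cutoff, the mean inhibition of all tested compounds plus 3 SD, cut at about 27% in these data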;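 further: 0% = DMSO wells and 100% = JAK Inhibitor I control wells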
# IEC-6 tox: kills IEC-6 intestinal cells in KLF5 counter-screen. 290,000 tested, 0.78% active. AID 1825. inhibition, % at 5 µM. IEC-6 cytotoxicity, luminescence viability; in the data active means inhibition above about 22%;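 further: 0% = plate median of test compound wells and 100% = cytotoxic reference compound wells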
# Starred values were filed as active, the others as inactive; nt = no result shown.
SMILES,MT stabilize HCS,bCat nuc transl,Ba/F3 V617F tox,APP 5UTR inh,BaF3 tox,IEC-6 tox
NC(=S)N=Nc1c(O)n(CCCl)c2ccc(Br)cc12,nt,-3,-3,nt,7,1
Cc1cccc(N2CC(O)(c3cccs3)[N+]3=C2CCCCC3)c1 (centres undefined),4,2,30*,1,52*,-1
COc1ccc(OC)c(S(=O)(=O)n2ccc(C)n2)c1,nt,nt,nt,nt,nt,-9
Cc1cc(=O)oc2cc(OCC(=O)N/N=C/c3ccccc3O)ccc12,nt,nt,nt,nt,nt,-4
CCC1(C)OCC(Cn2c3ccccc3c3ccccc32)O1 (centres undefined),5,63*,-3,-8,0,1
COc1ccc(-c2oc(NC(=O)CSc3ncn[nH]3)c(C#N)c2-c2ccc(OC)cc2)cc1,47*,0,4,4,14,6
Cc1ccc(C(=O)N2CCN(S(=O)(=O)N3CCCCC3)CC2)cc1,nt,nt,nt,nt,nt,-4
CCOc1ccc(NC(=O)Nc2ccon2)cc1,nt,nt,nt,nt,nt,14
CN1/C(=C\C(=O)C[n+]2ccc3ccccc3c2)C(C)(C)c2ccccc21,2,1,41*,-20,42*,2
Cc1cc(NC(=O)c2ccco2)c(=O)n(Cc2cccc(C(F)(F)F)c2)c1,nt,nt,nt,nt,nt,-2
COc1ccccc1-c1cc(C(F)(F)F)nc(S(C)(=O)=O)n1,3,nt,5,4,7,8
CSc1ccc(/C=N/NC(=O)c2ccc(C)c(C)c2)cc1,24*,1,2,8,2,8
Cc1c(/C=N/Nc2nc3ccccc3[nH]2)c2ccccc2n1C,nt,-1,-1,nt,-1,18
Nc1nc(-c2ccc(NC(=O)c3ccco3)cc2)cs1,nt,nt,nt,nt,nt,6
O=C(NC(=S)Nc1ccc2oc(=O)ccc2c1)c1cccc(Cl)c1,nt,nt,nt,nt,nt,-8
COc1ccccc1N1CCN(Cc2cc(=O)c(OCC#N)co2)CC1,nt,nt,nt,nt,nt,2
CCN(CC)CCNC1=NCCn2c1cc1cc(OC)ccc12,2,nt,5,-13,9,2
C(=C\c1ccccc1)/CSc1nnc(-c2ccccn2)n1Cc1ccco1,29*,53*,9,18,16,20
Cc1ccc2cc(CN(c3ccccc3)S(=O)(=O)c3ccccc3)c(=O)[nH]c2c1,nt,1,-3,nt,1,7
CCc1nnc(N/N=C/c2ccccc2F)n1N,2,3,9,10,-1,102*
O=C(NCCCn1cccn1)C1CCC(=O)N(CCc2ccccc2)C1 (centres undefined),nt,nt,nt,nt,nt,2
COc1ccc(-n2c(-c3ccc(Br)cc3)c[n+]3c2CCCCC3)cc1,1,-1,76*,0,64*,18
CCC(=NCCc1c(C)[nH]c2ccc(OC(F)(F)F)cc12)C1=C(O)CC(c2ccccc2)CC1=O (centres undefined),10,0,-1,78*,4,-12
C/C(=N\Nc1nc(-c2ccccn2)nc2ccccc12)c1ccc(F)cc1,nt,2,0,nt,0,3
S=C(Nc1ccccc1Cl)N1CCCC1,3,-1,-2,25,5,0
SMILES,MT stabilize HCS,bCat nuc transl,Ba/F3 V617F tox,APP 5UTR inh,BaF3 tox,IEC-6 tox
CNC(C)C#Cc1c(-c2cc(OC)c(OC)c(OC)c2)noc1C (centres undefined),nt,nt,nt,nt,nt,0
CCOC(=O)c1ccccc1NC(=O)CN(c1ccc(OCC)cc1)S(C)(=O)=O,13,69*,27*,52*,37*,0
CN1/C(=C\C(=O)c2cncc(Br)c2)C(C)(C)c2ccccc21,3,-5,62*,-1,70*,-2
CCOc1ccccc1C1CC(=O)Nc2cc(OC)c(OC)cc21 (centres undefined),nt,nt,nt,nt,nt,2
O=C(/C=C/c1ccncc1)c1ccc2c(c1)OCCO2,3,1,-3,-1,7,-3
COc1ccc(C)cc1Nc1n[n+](-c2ccccc2)c(-c2ccc(N(C)C)cc2)s1,nt,nt,nt,nt,nt,1
COc1ccc(OC)c(Nc2ncnc3c2cnn3-c2cccc(C)c2)c1,35*,1,0,16,3,15
Cc1ccc(C)c(NC(=O)C(Sc2nnc(-c3cccs3)o2)c2ccccc2)c1 (centres undefined),4,0,89*,-8,72*,11
Cc1cc(Nc2nc3ccccc3nc2Cl)n(-c2ccccc2)n1,12*,nt,-1,19,6,3
CC1(C)CNc2cc([N+](=O)[O-])ccc2S1,4,0,3,26,4,1
Cc1ccc(OCCN(C)C(=O)C2CCC(=O)N(CCCN3CCOCC3)C2)cc1 (centres undefined),nt,nt,nt,nt,nt,-7
O=C(Cn1ncc(Cl)c(Cl)c1=O)N1CCN(S(=O)(=O)c2ccc3ccccc3c2)CC1,8,1,1,94*,2,10
CSCCC(NS(=O)(=O)c1cccs1)C(=O)NCc1cccs1 (centres undefined),5,2,-2,47*,5,-2
CN(C)N1C(N)=C(C#N)C(c2cccc3ccccc23)C2=C1CC(c1ccccc1)CC2=O (centres undefined),12*,12,1,-3,6,0
CSc1ccc(/C=N/NC(=O)c2cc(O)cc(O)c2)cc1,2,-1,-1,-50,3,7
NS(=O)(=O)c1ccc(CNC(=O)Cc2c(F)cccc2Cl)cc1,2,0,2,7,60*,-5
COc1ccc(N(C)C(=S)Oc2ccc(C(=O)Nc3ccccc3)cc2)cc1,44*,-2,3,-12,1,-5
Cc1nc(C(F)(F)F)c(C(=O)N/N=C(\N)c2ccccn2)s1,4,0,1,57*,8,5
CC1Cc2ccccc2N1C(=O)c1ccc2snnc2c1 (centres undefined),4,-6,-2,-13,3,2
Cc1cccc(N2CCN(C(=O)c3ccc4ncsc4c3)CC2)c1C,43*,150*,60*,80*,54*,36*
CCC1=Nc2cc(C(=O)NCCN3CCCC3)ccc2Sc2ccccc21,nt,nt,nt,nt,nt,-1
O=C(Nc1ccc(NC(=O)c2cc3ccccc3o2)cc1)c1ccc2c(c1)OCCO2,2,0,1,67*,7,-3
O=C(Nc1nc2ccccc2s1)C1CCCO1 (centres undefined),2,0,-2,-49,95*,-4
O=C(Nc1nc2cc3c(cc2s1)OCO3)c1ccco1,nt,-1,5,nt,-6,-2
COc1ccccc1C(=O)NCC(=O)N/N=C/c1ccc([N+](=O)[O-])cc1,2,3,-1,5,48*,-1
SMILES,MT stabilize HCS,bCat nuc transl,Ba/F3 V617F tox,APP 5UTR inh,BaF3 tox,IEC-6 tox
COc1cccc(N2CCN(Cc3nc4scc(-c5ccccc5)c4c(=O)[nH]3)CC2)c1,15*,8,0,-14,7,6
COc1ccccc1CCNC(=O)c1nccnc1C(=O)O,nt,nt,nt,nt,nt,0
Cc1cc(C)c2c(CCl)cc(=O)oc2c1,nt,-1,-4,94*,-8,-7
CCOc1cc(S(=O)(=O)N2CC=C(c3ccc(F)cc3)CC2)c(OCC)cc1-n1cnnn1,45*,1,1,5,4,0
Cc1ccc(N2C(=O)c3ccccc3C2=O)nc1,nt,nt,nt,nt,nt,0
O=C(NC1CCCCC1)C(c1ccncc1)N(C(=O)c1csnn1)c1ccccc1 (centres undefined),nt,nt,nt,nt,nt,-2
